Test results reported in ChEMBL document CHEMBL3352559, “Synthesis and pharmacological investigation of aralkyl diamine derivatives as potential triple reuptake inhibitors” (Eur J Med Chem, 2014).

Tests used:
[1] = target: Adrenergic receptor alpha-2 (Homo sapiens) (UniProt P08913+P18825+P18089); assay: Displacement of [3H]-RX-821002 from alpha-2 adrenergic receptor (unknown origin) at 10 uM relative to control; assay type: protein assay
How it was run: (§1)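 Outsourced CNS panel of 55 receptor binding assays run by Cerep. Compound tested at 10 μM, the default primary-binding concentration, with inhibition expressed relative to control. Inhibition above 50% taken as a significant effect.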

Salmonella typhimurium [2] = assay: Mutagenic activity in Salmonella typhimurium TA98 assessed as number of reversion mutation at 100 ug/plate; assay type: toxicity, organism-based; conditions: salmonella enterica subsp. enterica serovar typhimurium
How it was run: (§2)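 Ames reversion test in Salmonella typhimurium TA98 and TA100, with and without rat liver S9 metabolic activation. Compound was dissolved in DMSO and added at 3–5000 μg/plate. Each dose, vehicle and positive control was plated in triplicate, and revertant colonies were counted.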

[3] = Drug uptake in Sprague-Dawley rat brain at 0.5 mg/kg ip after 1 hrs
Salmonella typhimurium [4] = assay: Mutagenic activity in Salmonella typhimurium TA98 assessed as number of reversion mutation at 5000 ug/plate; assay type: toxicity, organism-based; conditions: salmonella enterica subsp. enterica serovar typhimurium; how it was run: as §2
[5] = Elimination half life in Sprague-Dawley rat at 2 mg/kg, po; assay type: ADME, organism-based; set-up: dose 2 mg/kg, route oral; conditions: in vivo, read-out: beta t1/2 (converted)
[6] = target: Mu-type opioid receptor (Homo sapiens) (UniProt P35372); assay: Displacement of […] from human mu opioid receptor at 10 uM relative to control; how it was run: as §1
Sequence of Mu-type opioid receptor (Homo sapiens) (P35372 whole entry): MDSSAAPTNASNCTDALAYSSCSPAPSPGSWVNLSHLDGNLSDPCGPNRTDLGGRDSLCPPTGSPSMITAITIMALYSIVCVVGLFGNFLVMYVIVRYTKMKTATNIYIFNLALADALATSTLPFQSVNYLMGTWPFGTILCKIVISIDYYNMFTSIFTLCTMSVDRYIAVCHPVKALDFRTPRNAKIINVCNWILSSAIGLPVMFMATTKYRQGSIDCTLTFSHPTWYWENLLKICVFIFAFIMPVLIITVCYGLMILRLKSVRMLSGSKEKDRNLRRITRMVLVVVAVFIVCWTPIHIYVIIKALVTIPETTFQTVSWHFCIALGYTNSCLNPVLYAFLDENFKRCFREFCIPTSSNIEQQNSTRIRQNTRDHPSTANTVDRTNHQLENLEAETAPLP

[7] = target: Somatostatin receptor (Homo sapiens) (UniProt P35346+P30874+P31391+P30872+P32745); assay: Displacement of [125ITyr11- somatostatin-14 from sst receptor (unknown origin) at 10 uM relative to control; assay type: protein assay; how it was run: as §1
[8] = target: Muscarinic acetylcholine receptor M2 (Homo sapiens) (UniProt P08172); assay: Displacement of [3H]AF-DX 384 from human muscarinic M2 receptor at 10 uM relative to control; how it was run: as §1
Sequence of Muscarinic acetylcholine receptor M2 (Homo sapiens) (P08172 whole entry): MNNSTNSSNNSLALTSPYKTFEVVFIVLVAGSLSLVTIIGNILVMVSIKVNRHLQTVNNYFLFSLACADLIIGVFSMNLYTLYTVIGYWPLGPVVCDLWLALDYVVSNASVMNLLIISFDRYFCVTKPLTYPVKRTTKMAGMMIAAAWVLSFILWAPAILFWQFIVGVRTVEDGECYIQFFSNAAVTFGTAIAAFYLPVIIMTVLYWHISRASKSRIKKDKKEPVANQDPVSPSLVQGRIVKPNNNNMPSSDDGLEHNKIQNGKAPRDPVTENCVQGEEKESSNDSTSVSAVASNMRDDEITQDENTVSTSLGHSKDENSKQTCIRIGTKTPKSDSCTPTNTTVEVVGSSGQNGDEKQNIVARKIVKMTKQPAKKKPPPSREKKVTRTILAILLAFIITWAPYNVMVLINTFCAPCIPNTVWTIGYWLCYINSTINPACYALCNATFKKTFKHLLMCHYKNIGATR

[9] = target: Type-1 angiotensin II receptor (Homo sapiens) (UniProt P30556); assay: Displacement of [125I][Sar1,Ile8]-ATII from human angiotensin AT1 receptor at 10 uM relative to control; how it was run: as §1
Sequence of Type-1 angiotensin II receptor (Homo sapiens) (P30556 whole entry): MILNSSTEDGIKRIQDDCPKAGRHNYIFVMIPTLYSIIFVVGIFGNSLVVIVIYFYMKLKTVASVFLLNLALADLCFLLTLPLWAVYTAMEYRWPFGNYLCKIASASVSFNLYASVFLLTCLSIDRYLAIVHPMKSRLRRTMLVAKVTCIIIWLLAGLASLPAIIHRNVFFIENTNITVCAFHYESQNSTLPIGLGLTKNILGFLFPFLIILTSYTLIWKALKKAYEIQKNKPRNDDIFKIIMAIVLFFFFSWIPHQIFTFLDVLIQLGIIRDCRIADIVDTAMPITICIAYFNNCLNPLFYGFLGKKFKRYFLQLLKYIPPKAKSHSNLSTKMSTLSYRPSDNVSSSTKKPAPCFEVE

[10] = target: 5-hydroxytryptamine receptor 7 (Homo sapiens) (UniProt P34969); assay: Displacement of [3H]LSD from human 5-HT7 receptor at 10 uM relative to control; how it was run: as §1
Sequence of 5-hydroxytryptamine receptor 7 (Homo sapiens) (P34969 whole entry): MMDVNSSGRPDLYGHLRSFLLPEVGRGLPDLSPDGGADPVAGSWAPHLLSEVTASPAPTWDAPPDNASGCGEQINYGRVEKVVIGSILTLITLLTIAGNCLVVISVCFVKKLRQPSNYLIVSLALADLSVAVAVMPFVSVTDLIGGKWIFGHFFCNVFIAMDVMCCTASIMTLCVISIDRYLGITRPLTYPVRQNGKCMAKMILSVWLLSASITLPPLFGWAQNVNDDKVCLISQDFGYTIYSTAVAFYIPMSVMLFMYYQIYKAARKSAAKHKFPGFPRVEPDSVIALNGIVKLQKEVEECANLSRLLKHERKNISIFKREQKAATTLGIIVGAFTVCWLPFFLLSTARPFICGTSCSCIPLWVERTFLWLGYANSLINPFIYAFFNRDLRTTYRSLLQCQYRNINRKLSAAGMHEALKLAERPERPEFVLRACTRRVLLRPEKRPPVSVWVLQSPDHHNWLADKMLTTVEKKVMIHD

[11] = Ratio of drug level in Sprague-Dawley rat brain to plasma at 0.5 mg/kg iv after 1 hrs; assay type: ADME, organism-based; set-up: dose 0.5 mg/kg, route intravenous; conditions: read-out: BPR
[12] = target: C-X-C chemokine receptor type 2 (Homo sapiens) (UniProt P25025); assay: Displacement of [125I]IL-8 from CXCR2 receptor (unknown origin) at 10 uM relative to control; how it was run: as §1
Sequence of C-X-C chemokine receptor type 2 (Homo sapiens) (P25025 whole entry): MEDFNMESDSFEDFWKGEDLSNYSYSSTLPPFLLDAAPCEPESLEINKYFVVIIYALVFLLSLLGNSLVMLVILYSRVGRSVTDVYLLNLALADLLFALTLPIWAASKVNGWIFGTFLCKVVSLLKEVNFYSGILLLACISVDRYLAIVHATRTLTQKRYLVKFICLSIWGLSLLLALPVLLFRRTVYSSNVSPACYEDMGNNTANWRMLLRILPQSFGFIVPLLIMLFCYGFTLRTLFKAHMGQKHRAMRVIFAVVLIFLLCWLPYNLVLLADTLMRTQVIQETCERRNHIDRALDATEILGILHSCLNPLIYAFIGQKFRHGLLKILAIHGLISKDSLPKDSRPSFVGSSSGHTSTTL

Homo sapiens [13] = organism: Homo sapiens; assay: Displacement of [3H]GABA from GABA receptor (unknown origin) at 10 uM relative to control; how it was run: as §1
Homo sapiens [14] = organism: Homo sapiens; assay: Inhibition of Kv channel (unknown origin) at 10 uM by [125I]alpha-dendrotoxin binding assay relative to control
How it was run: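 Radioligand binding was run at a contract laboratory as part of a 55-target CNS receptor panel. Test concentration was 10 μM. Inhibition of specific binding was expressed relative to control, and inhibition greater than 50% was taken as significant.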

[15] = Apparent oral clearance in Sprague-Dawley rat at 2 mg/kg, po; assay type: ADME, organism-based; set-up: dose 2 mg/kg, route oral; conditions: in vivo
How it was run: (§3)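 Male SD rats, fasted overnight until 6 h post-dose. PO group received single 2 mg/kg with heparinized blood sampled at 5, 15, 30 min, 1, 2, 4, 8, 24 h. IV group received single 0.5 mg/kg via femoral vein with sampling at 5, 15, 30 min, 1, 2, 4 h. Plasma stored at -40 °C, quantified by LC/MS/MS; 24 rats per group.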

[16] = Ratio of drug level in Sprague-Dawley rat brain to plasma at 0.5 mg/kg iv after 0.08 hrs; assay type: ADME, organism-based; set-up: dose 0.5 mg/kg, route intravenous; conditions: read-out: BPR
Salmonella typhimurium [17] = assay: Mutagenic activity in Salmonella typhimurium TA100 assessed as number of reversion mutation at 3 ug/plate; assay type: toxicity, organism-based; conditions: salmonella enterica subsp. enterica serovar typhimurium; how it was run: as §2
[18] = target: Vasoactive intestinal polypeptide receptor 1 (Homo sapiens) (UniProt P32241); assay: Displacement of [125I]VIP from human VPAC1 receptor at 10 uM relative to control; how it was run: as §1
Sequence of Vasoactive intestinal polypeptide receptor 1 (Homo sapiens) (P32241 whole entry): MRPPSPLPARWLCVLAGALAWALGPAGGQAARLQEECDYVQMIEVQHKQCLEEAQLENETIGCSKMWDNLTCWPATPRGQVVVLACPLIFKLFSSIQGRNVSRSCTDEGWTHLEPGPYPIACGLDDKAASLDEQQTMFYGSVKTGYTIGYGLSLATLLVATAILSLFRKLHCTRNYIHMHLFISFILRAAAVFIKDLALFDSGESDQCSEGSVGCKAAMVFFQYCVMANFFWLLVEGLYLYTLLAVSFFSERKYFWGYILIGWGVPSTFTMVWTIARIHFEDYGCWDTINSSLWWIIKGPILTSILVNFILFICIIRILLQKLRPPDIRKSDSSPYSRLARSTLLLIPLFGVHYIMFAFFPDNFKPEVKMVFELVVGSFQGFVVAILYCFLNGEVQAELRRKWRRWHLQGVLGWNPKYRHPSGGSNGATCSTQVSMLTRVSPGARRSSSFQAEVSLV

[19] = Acute toxicity in KM mouse assessed as survival at 600 mg/kg, po up to 14 days (reference value: 100%); assay type: organism-based; set-up: dose 600 mg/kg, route oral; conditions: in vivo
Rattus norvegicus [20] = assay: Antidepressant activity in po dosed rat assessed as reduction in immobility time by forced swimming test; assay type: functional, organism-based
How it was run: (§4)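 Male rats dosed orally at 5, 10 or 20 mg/kg alongside vehicle and venlafaxine 30 mg/kg PO groups. 1 h post-dose, each rat placed in a glass cylinder (40 cm × 18 cm) holding 15 cm of 25 ± 1 °C water. Immobility time recorded over a 6 min trial; significant main effects followed by post hoc Fisher's test.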

Rattus norvegicus [21] = assay: Antidepressant activity in rat assessed as reduction in immobility time at 10 mg/kg, po by forced swimming test relative to control; assay type: functional; how it was run: as §4
[22] = Mean residence time in Sprague-Dawley rat at 0.5 mg/kg, iv; assay type: ADME, organism-based; set-up: dose 0.5 mg/kg, route intravenous; conditions: in vivo
How it was run: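 Male SD rats, fasted overnight until 6 h post-dose; single 0.5 mg/kg femoral-vein injection; blood drawn into heparin at 5, 15, 30 min, 1, 2 and 4 h; plasma stored at -40 °C; drug levels by LC/MS/MS; noncompartmental parameters.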

Rattus norvegicus [23] = assay: Toxicity in rat assessed as effect on locomotion at 20 mg/kg, po after 60 mins by spontaneous locomotor test; assay type: organism-based; set-up: dose 20 mg/kg, route oral; conditions: in vivo, 1 h
How it was run: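 Rats dosed orally at 20 mg/kg, with vehicle and venlafaxine 30 mg/kg PO as controls; 60 min later placed singly in novel 40×40×50 cm cages under dim light with sound attenuation; activity recorded automatically in 5 min bins over 30 min; mean ± SEM.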

Salmonella typhimurium [24] = assay: Mutagenic activity in Salmonella typhimurium TA98 assessed as number of reversion mutation at 10 ug/plate; assay type: toxicity, organism-based; conditions: salmonella enterica subsp. enterica serovar typhimurium; how it was run: as §2
[25] = target: 5-hydroxytryptamine receptor 3A (Homo sapiens) (UniProt P46098); assay: Inhibition of human 5HT3 at 10 uM by […] binding assay relative to control
Sequence of 5-hydroxytryptamine receptor 3A (Homo sapiens) (P46098 whole entry): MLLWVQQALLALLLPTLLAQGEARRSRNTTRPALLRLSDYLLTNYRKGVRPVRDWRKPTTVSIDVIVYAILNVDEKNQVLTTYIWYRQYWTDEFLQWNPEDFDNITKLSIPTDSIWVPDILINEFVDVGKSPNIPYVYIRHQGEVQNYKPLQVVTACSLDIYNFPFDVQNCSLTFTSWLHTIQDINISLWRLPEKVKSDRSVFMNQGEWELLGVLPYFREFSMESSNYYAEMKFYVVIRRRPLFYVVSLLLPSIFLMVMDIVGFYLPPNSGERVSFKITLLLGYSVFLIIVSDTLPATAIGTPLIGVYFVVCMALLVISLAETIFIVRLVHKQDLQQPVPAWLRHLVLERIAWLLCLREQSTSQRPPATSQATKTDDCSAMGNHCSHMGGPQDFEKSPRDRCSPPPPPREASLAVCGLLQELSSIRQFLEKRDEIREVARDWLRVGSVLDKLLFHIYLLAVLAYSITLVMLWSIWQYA
How it was run: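 Outsourced CNS receptor panel (55 binding assays); compound tested at 10 μM in primary radioligand binding; specific binding inhibition expressed relative to control, with >50% inhibition taken as a significant effect.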

[26] = Drug uptake in Sprague-Dawley rat brain at 0.5 mg/kg ip after 0.08 hrs
[27] = target: 5-hydroxytryptamine receptor 6 (Homo sapiens) (UniProt P50406); assay: Displacement of [3H]LSD from human 5-HT6 receptor at 10 uM relative to control; how it was run: as §1
Sequence of 5-hydroxytryptamine receptor 6 (Homo sapiens) (P50406 whole entry): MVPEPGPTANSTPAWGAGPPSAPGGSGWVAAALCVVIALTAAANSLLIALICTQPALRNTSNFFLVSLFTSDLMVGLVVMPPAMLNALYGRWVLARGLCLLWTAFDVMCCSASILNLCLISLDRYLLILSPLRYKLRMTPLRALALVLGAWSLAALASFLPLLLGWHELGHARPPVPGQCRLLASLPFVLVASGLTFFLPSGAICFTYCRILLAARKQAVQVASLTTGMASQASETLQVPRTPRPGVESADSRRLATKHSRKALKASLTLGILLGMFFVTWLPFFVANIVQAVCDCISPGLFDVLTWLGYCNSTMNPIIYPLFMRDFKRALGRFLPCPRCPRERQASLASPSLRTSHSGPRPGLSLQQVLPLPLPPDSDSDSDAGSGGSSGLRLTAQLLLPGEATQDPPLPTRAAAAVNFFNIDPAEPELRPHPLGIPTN

[28] = Acute toxicity in KM mouse assessed as survival at 750 mg/kg, po up to 14 days (reference value: 100%); assay type: organism-based; set-up: dose 750 mg/kg, route oral; conditions: in vivo
[29] = Drug uptake in Sprague-Dawley rat brain at 0.5 mg/kg iv after 4 hrs; assay type: ADME, organism-based; set-up: dose 0.5 mg/kg, route intravenous; conditions: read-out: Drug uptake
[30] = Ratio of drug level in Sprague-Dawley rat brain to plasma at 0.5 mg/kg iv after 2 hrs; assay type: ADME, organism-based; set-up: dose 0.5 mg/kg, route intravenous; conditions: read-out: BPR
[31] = AUC (0 to infinity) in Sprague-Dawley rat at 2 mg/kg, po; assay type: ADME, organism-based; set-up: dose 2 mg/kg, route oral, time infinity; conditions: plasma; how it was run: as §3

SMILES: CN(C)CCC(c1ccc(Cl)c(Cl)c1)N1CCOCC1 (stereo unspecified)
- inhibition [1]: 9.6%
- Activity (Salmonella typhimurium [2]): 41
- concentration at 1 h [3]: 425 ng/mL
- Activity (Salmonella typhimurium [4]): 12
- half-life [5]: 4.5 h
- inhibition [6]: 39.7%
- inhibition [7]: 3.2%
- inhibition [8]: 17.7%
- inhibition [9]: -9.5%
- inhibition [10]: 8.9%
- Kp at 1 h [11]: 12.7
- inhibition [12]: 9.3%
- inhibition (Homo sapiens [13]): 9.8%
- inhibition (Homo sapiens [14]): -3.6%
- CL/F [15]: 417 mL/min/kg
- Kp at 0.08 h [16]: 23.1
- Activity (Salmonella typhimurium [17]): 87
- inhibition [18]: 2.2%
- survival at 336 h [19]: 80%
- inhibition (Rattus norvegicus [20]): Dose-dependent effect
- inhibition in vivo at 10 mg/kg (Rattus norvegicus [21]): 47%
- MRT [22]: 1.06 h
- Activity (Rattus norvegicus [23]): Non-toxic
- Activity (Salmonella typhimurium [24]): 32
- inhibition [25]: -5.2%
- concentration at 0.08 h [26]: 1120 ng/mL
- inhibition [27]: 2.4%
- survival at 336 h [28]: 60%
- concentration at 4 h [29]: 42.2 ng/mL
- Kp at 2 h [30]: 16.4
- AUC(0-inf) [31]: 80 ng·h/mL
